The source made the active and inactive calls. No cut-off for these calls is given here.
Tests used:
[1] = test system: A549; experiment: Cytotoxicity against human A549 cells assessed as reduction in cell viability by sulforhodamine B assay; type: functional, cell-based
How it was run: (§1)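 Cells were kept in RPMI-1640 with 10% FBS, 2 mM L-glutamine, 50 μM β-mercaptoethanol and penicillin/streptomycin, at 37 °C in 5% CO2. SRB assay used 100, 10, 1, 0.1 and 0.01 μM, each in triplicate. Percent inhibition was calculated against solvent control OD. IC50 came from Logit curve fitting and is the mean of three independent experiments.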

[2] = test system: Candida albicans; experiment: Antifungal activity against Candida albicans ATCC 76615 by microplate reader assay; type: functional; conditions: ATTCC76615
How it was run: (§2)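 Broth microdilution read by optical density at 630 nm. MIC80 is the first well with about 80% less growth than the drug-free well. Each concentration was run in three replicate wells, and values are means of three independent experiments.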

[3] = test system: Cryptococcus neoformans; experiment: Antifungal activity against Cryptococcus neoformans ATCC 32609 by microplate reader assay; type: functional; conditions: ATTCC32609; how it was run: as §2
[4] = test system: HCT-116; experiment: Cytotoxicity against human HCT-116 cells assessed as reduction in cell viability by sulforhodamine B assay; type: functional, cell-based; how it was run: as §1
[5] = test system: HCT-116; experiment: Induction of apoptosis in human HCT-116 cells assessed as increase in necrotic cells measured upto 2 times of IC50 concentration by annexin V staining based flow cytometry analysis; type: functional, cell-based
How it was run: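 HCT-116 cells treated with vehicle or three compound concentrations, collected, and stained with Annexin V-FITC and propidium iodide in the dark at 4 °C. Flow cytometry quadrants: Q4 live, Q3 early apoptotic, Q2 late apoptotic, Q1 necrotic. n = 3; ANOVA vs vehicle.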

[6] = Inhibition of angiogenesis in human HMEC-1 cells assessed as tube formation by matrigel-based assay; type: functional, cell-based
How it was run: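 HMEC-1 cells seeded onto solidified Matrigel and exposed to compound, then cultured. Total tube length measured and used to calculate IC50. Three independent experiments.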

[7] = test system: CCRF S-180; experiment: Antitumor activity against mouse S-180 cells implanted in KM mouse assessed as tumor growth inhibition at 50 mg/kg, IG administered everyday for 7 days relative to control; type: functional; conditions: CCRF S-180, po, 168 h, time 7 day, read-out: TGI
How it was run: (§3)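 S-180 or H22 cells, about 2.5 × 10⁶ per mouse, injected s.c. in the right axilla of wild-type KM mice. Randomized after 24 h and dosed intragastrically for 7 days; sacrificed 24 h after the last dose. TGI = (W_C − W_T)/W_C × 100% from average tumor weight. n = 8; one-way ANOVA vs vehicle.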

[8] = test system: H22; experiment: Antitumor activity against mouse H22 cells implanted in KM mouse assessed as tumor growth inhibition at 5 mg/kg, IG administered everyday for 7 days relative to control; type: functional; conditions: H22, po, 168 h, time 7 day, read-out: TGI; how it was run: as §3
[9] = test system: H22; experiment: Antitumor activity against mouse H22 cells implanted in KM mouse assessed as tumor growth inhibition at 50 mg/kg, IG administered everyday for 7 days relative to control; type: functional; conditions: H22, po, 168 h, time 7 day, read-out: TGI; how it was run: as §3
[10] = test system: Bel-7402; experiment: Antitumor activity against human Bel-7402 cells implanted in BALB/c-nu mouse assessed as tumor growth inhibition at 5 mg/kg, IG administered everyday for 7 days relative to control; type: functional; conditions: Bel-7402, po, 168 h, time 7 day, read-out: TGI
[11] = test system: Bel-7402; experiment: Antitumor activity against human Bel-7402 cells implanted in BALB/c-nu mouse assessed as tumor growth inhibition at 50 mg/kg, IG administered everyday for 7 days relative to control; type: functional; conditions: Bel-7402, po, 168 h, time 7 day, read-out: TGI
[12] = test system: Mus musculus; experiment: Immunomodulatory activity in cyclophosphamide-immunosuppressed KM mouse assessed as increase in carbon particle clearance index in at 50 to 500 mg/kg, IG once daily measured after 14 days; type: functional, organism-based; conditions: dose 50-500 mg/kg, time 14.0 day
How it was run: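 KM mice dosed intragastrically once daily for 14 days at 5, 50 or 500 mg/kg; vehicle 0.5% CMC-Na. CTX 50 mg/kg i.p. on days 7, 9 and 11. 1 h after the last dose, 25% Indian ink given i.v. at 0.1 mL/10 g. Blood (20 µL) taken at 2 and 10 min, lysed in 2 mL water, OD 680 nm read. K and α calculated with body, liver and spleen weights. n = 8.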

[13] = test system: Bel-7402; experiment: Antitumor activity against human Bel-7402 cells implanted in BALB/c-nu mouse assessed as T/C ratio at 5 mg/kg, IG administered everyday for 7 days relative to control; type: functional; conditions: time 7 day
[14] = test system: Bel-7402; experiment: Antitumor activity against human Bel-7402 cells implanted in BALB/c-nu mouse assessed as T/C ratio at 500 mg/kg, IG administered everyday for 7 days relative to control; type: functional; conditions: time 7 day
[15] = test system: Bel-7402; experiment: Antitumor activity against human Bel-7402 cells implanted in BALB/c-nu mouse assessed as T/C ratio at 100 mg/kg, IG administered everyday for 7 days relative to control; type: functional; conditions: time 7 day
[16] = test system: Mus musculus; experiment: Immunomodulatory activity in cyclophosphamide-immunosuppressed KM mouse assessed as improved thymus index in at 50 to 500 mg/kg, IG once daily measured after 14 days; type: functional, organism-based; conditions: dose 50-500 mg/kg, time 14.0 day
How it was run: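 KM mice dosed intragastrically at 5, 50 or 500 mg/kg; vehicle 0.5% CMC-Na. After five doses, immunized i.p. with 0.2 mL 20% rabbit erythrocytes, and dosing continued for 8 days. CTX 30 mg/kg i.p. on days 2, 4 and 6 after immunization. 1 h after the last dose, spleen and thymus weighed; index in g/kg. n = 8.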

Work on `C=C(C)CCC[C@]1(C)OC(=O)[C@]23CC[C@@H]4C(=CCC5C(C)(C)[C@@H](O[C@@H]6OC[C@@H](OS(=O)(=O)[O-])[C@H](O)[C@H]6O[C@@H]6O[C@H](C)[C@@H](O[C@@H]7OC[C@@H](O)[C@H](O[C@@H]8O[C@H](CO)[C@@H](O)[C@H](OC)[C@H]8O)[C@H]7O)[C@H](O)[C@H]6O)CC[C@@]54C)[C@]2(C)C[C@H](OC(C)=O)[C@@H]31.[Na+]` (stereo partly specified) yielded an IC50 [1] of 1270 nM, an MIC80 [2] of 4 µg/mL and an MIC80 [3] of 16 µg/mL. For the same compound, the IC50 [4] was 1360 nM, the Activity [5] was “Active” and the IC50 [6] was 60 nM. It also gave an inhibition in vivo at 50 mg/kg [7] of 55.5%, an inhibition in vivo at 5 mg/kg [8] of 40.1% and an inhibition in vivo at 50 mg/kg [9] of 43.3%. For the same compound, the inhibition in vivo at 5 mg/kg [10] was 50.1%, the inhibition in vivo at 50 mg/kg [11] was 58.2% and the Activity [12] was “Active”. It also gave a T/C [13] of 45%, a T/C [14] of 32% and a T/C [15] of 20%. The Activity [16] was “Active”.
